Experimental findings from ChEMBL document CHEMBL1123808, “Synthesis of two glucagon antagonists: receptor binding, adenylate cyclase, and effects on blood plasma glucose levels” (J Med Chem, 1987) are described below.

The species entered for test [1] is Rattus norvegicus. The test can be described thus: Ability to displace [125I]glucagon was determined. The format is functional. An outline of the steps: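 Rat liver plasma membranes (male Sprague-Dawley; 50 μg protein/0.5 mL) in Tris-HCl 25 mM pH 7.5 with 1% BSA, incubated with [125I]glucagon (100 000 cpm, 25 fmol) and unlabelled peptide at various concentrations for 10 min at 30 °C. Then iced, filtered and washed, and filter radioactivity counted. Nonspecific binding taken with 1 μM unlabelled glucagon. Triplicates, repeated two or three times. IC50 from displacement curves.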

The species named for test [2] is Rattus norvegicus. The test can be described thus: Compound tested for the inhibition of glucagon-mediated hyperglycemia in rats. Also noted: scale not given: the % may be the effect or the level left. The format is functional. An outline of the steps: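 Normal male Wistar rats under pentobarbital, femoral vein and artery catheterised. At time 0, glucagon 1 μg/kg and an excess of analogue were given together in the same 0.5 mL buffer bolus. Plasma glucose followed over 50 min as change from basal. Mean of 4-6 animals.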

Test [3] is filed under the species Rattus norvegicus. The experiment in a line: Binding affinity against glucagon receptor was determined in rat by using adenylate cyclase assay. The test is classed as functional.
Test [4] relates to Rattus norvegicus. The experiment in a line: Compound tested for the increase in blood glucose level in rats at a dose of 1 ug/kg in 10 min. The test is classed as functional, organism-based. The essentials: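 Male Wistar rats (250-400 g), fed ad libitum, under pentobarbital (70 mg/kg) at 36-37 °C. Peptide given as a femoral-vein bolus in 0.5 mL NaCl 145 mM/Na2CO3 2 mM/0.25% BSA. Plasma glucose from femoral-artery samples at 0, 2, 5, 10, 20, 30, 40, 50 min, expressed as change from each rat's basal level. Buffer-only controls run. n = 4-6.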

A word on the IC50: it is the concentration needed to halve the response being measured.

In test [1], `CSCC[C@H](NC(=O)[C@H](CC(C)C)NC(=O)[C@H](Cc1c[nH]c2ccccc12)NC(=O)[C@H](CCC(N)=O)NC(=O)[C@@H](NC(=O)[C@H](Cc1ccccc1)NC(=O)[C@H](CCC(=O)O)NC(=O)[C@H](CCC(N)=O)NC(=O)[C@H](C)NC(=O)[C@H](CCCCN)NC(=O)[C@H](CCCCN)NC(=O)[C@H](CO)NC(=O)[C@H](CC(=O)O)NC(=O)[C@H](CC(C)C)NC(=O)[C@H](Cc1ccc(O)cc1)NC(=O)[C@H](CCCNC(=N)N)NC(=O)[C@H](CO)NC(=O)[C@H](Cc1cc(I)c(O)c(I)c1)NC(=O)[C@H](CC(=O)O)NC(=O)[C@H](CO)NC(=O)[C@@H](NC(=O)[C@H](Cc1ccccc1)NC(=O)[C@H](Cc1ccc(O)cc1)NC(=O)[C@@H](Cc1ccccc1)NC(=O)[C@H](CCC(N)=O)NC(=O)[C@H](CO)NC(=O)[C@@H](N)Cc1c[nH]cn1)[C@@H](C)O)C(C)C)C(=O)N[C@@H](CC(N)=O)C(=O)N[C@H](C(=O)O)[C@@H](C)O` [listing 1 of 2 here] returned an IC50 of 13 nM. The compound `CSCC[C@H](NC(=O)[C@H](CC(C)C)NC(=O)[C@H](Cc1c[nH]c2ccccc12)NC(=O)[C@H](CCC(N)=O)NC(=O)[C@@H](NC(=O)[C@H](Cc1ccccc1)NC(=O)[C@H](CCC(=O)O)NC(=O)[C@H](CCC(N)=O)NC(=O)[C@H](C)NC(=O)[C@H](CCCCN)NC(=O)[C@H](CCCCN)NC(=O)[C@H](CO)NC(=O)[C@H](CC(=O)O)NC(=O)[C@H](CC(C)C)NC(=O)[C@H](Cc1ccc(O)cc1)NC(=O)[C@H](CCCNC(=N)N)NC(=O)[C@H](CO)NC(=O)[C@H](Cc1cc(I)c(O)c(I)c1)NC(=O)[C@H](CC(=O)O)NC(=O)[C@H](CO)NC(=O)[C@@H](NC(=O)[C@H](Cc1ccccc1)NC(=O)[C@H](Cc1ccc(O)cc1)NC(=O)[C@@H](Cc1ccccc1)NC(=O)[C@H](CCC(N)=O)NC(=O)[C@H](CO)NC(=O)[C@@H](N)Cc1c[nH]cn1)[C@@H](C)O)C(C)C)C(=O)N[C@@H](CC(N)=O)C(=O)N[C@H](C(=O)O)[C@@H](C)O` [listing 2 of 2 here] showed an Activity in test [2] of 50%.

In turn, GLUCAGON [listing 1 of 2 here] displayed an IC50 in test [1] of 6.7 nM. With GLUCAGON [listing 2 of 2 here], the ED50 in test [3] was 9.6 nM. Also, in test [4], the Activity came out at 95.1 mg/dL.
